Experimental data as given in ChEMBL document CHEMBL1142894, “Preparation of 5-aryl-3-alkylthio-l,2,4-triazoles and corresponding sulfones with antiinflammatory-analgesic activity” (Bioorg Med Chem, 2007).
Activity calls are given as the source filed them. The calls are words filed in the database; no cut-off is given here.

system: Mus musculus; experiment: Acute toxicity in Swiss albino mouse assessed as lethal effect at 25 mg/kg/day, po after 72 hrs; assay type: organism-based; set-up: route oral; conditions: in vivo
Outline: (§1)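 Oral single dose suspended in 0.5% carboxymethylcellulose, given after a 24 h fast; food and water returned 1 h after dosing. Vehicle-only controls. Mice observed at 1 h, then once daily for 72 h, for toxic signs and mortality.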

Row | SMILES | Activity
1 | CCS(=O)(=O)c1nc(-c2cccc(Br)c2)n[nH]1 | Non-toxic
2 | CSc1nc(-c2ccccc2Cl)n[nH]1 | Non-toxic
3 | CCSc1nc(-c2ccc(Br)cc2)n[nH]1 | Non-toxic
4 | CSc1nc(-c2cccc(Br)c2)n[nH]1 | Non-toxic
5 | CSc1n[nH]c(-c2ccc(Cl)cc2)n1 | Non-toxic
6 | CS(=O)(=O)c1nc(-c2ccc(Br)cc2)n[nH]1 | Non-toxic

system: Mus musculus; experiment: Inhibition of carrageenan-induced paw edema in Swiss albino mouse at 100 mg/kg, po after 360 mins relative to control; assay type: functional; conditions: 6 h
Outline: (§2)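 Oral dosing in 0.5% CMC; vehicle to controls. Then carrageenan (0.5 mg/25 ll, freshly suspended in 154 mM saline) injected into the right hind paw subplantar tissue; saline into the left paw. Right-left footpad thickness difference measured by dial gauge calliper every 90 min over 6 h. Inhibition % is relative to vehicle control. n = 6; mean ± SEM.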

Row | SMILES | inhibition in vivo at 100 mg/kg
7 | CSc1nc(-c2ccccc2Cl)n[nH]1 | 17.2%

system: Mus musculus; experiment: Inhibition of p-benzoquinone-induced writhing in Swiss albino mouse at 200 mg/kg, po relative to control; assay type: functional; conditions: not given
Outline: (§3)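 Mice, n = 6 per group, dosed orally with a suspension in 0.5% sodium CMC. 60 min later, 0.1 ml/10 g of 2.5% […] p-benzoquinone in distilled water given ip. Abdominal writhes counted per animal for 15 min, starting 5 min after injection. Expressed as % change in mean writhing count versus vehicle controls.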

Row | SMILES | inhibition in vivo at 200 mg/kg
8 | CC(=O)Oc1ccccc1C(=O)O [ASPIRIN] | 53.6%

system: Mus musculus; experiment: Antiinflammatory activity against carrageenan-induced paw edema in Swiss albino mouse assessed as swelling thickness at 100 mg/kg, po after 90 mins; assay type: functional; conditions: not given; outline: as §2

Row | SMILES | Activity
9 | CCS(=O)(=O)c1nc(-c2cccc(Br)c2)n[nH]1 | 68.8 10^-2mm
10 | CSc1nc(-c2ccccc2Cl)n[nH]1 | 42.7 10^-2mm
11 | CCSc1nc(-c2ccc(Br)cc2)n[nH]1 | 59.6 10^-2mm
12 | CSc1nc(-c2cccc(Br)c2)n[nH]1 | 47.5 10^-2mm
13 | CS(=O)(=O)c1nc(-c2ccc(Br)cc2)n[nH]1 | 51.2 10^-2mm

system: Mus musculus; experiment: Gastric-ulcerogenic effect in Swiss albino mouse assessed as lesions at 100 mg/kg, po; assay type: functional, organism-based; set-up: dose 100 mg/kg; conditions: not given
Outline: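 Mice killed under deep ether anesthesia 3 h after the writhing test; the oral dose in 0.5% CMC was the one used in that test. Stomachs removed, opened along the great curvature and examined under a dissecting microscope for lesions or bleeding. Reported as ratio of ulceration; n = 6.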

Row | SMILES | Activity
14 | CSc1nc(-c2ccccc2Cl)n[nH]1 | Active
15 | CSc1nc(-c2cccc(Br)c2)n[nH]1 | Active

system: Mus musculus; experiment: Antiinflammatory activity against carrageenan-induced paw edema in Swiss albino mouse assessed as swelling thickness at 100 mg/kg, po after 360 mins; assay type: functional; conditions: not given; outline: as §2

Row | SMILES | Activity
16 | CCS(=O)(=O)c1nc(-c2cccc(Br)c2)n[nH]1 | 91.7 10^-2mm
17 | CSc1nc(-c2ccccc2Cl)n[nH]1 | 57 10^-2mm
18 | CCSc1nc(-c2ccc(Br)cc2)n[nH]1 | 88.3 10^-2mm
19 | CSc1nc(-c2cccc(Br)c2)n[nH]1 | 79.5 10^-2mm
20 | CS(=O)(=O)c1nc(-c2ccc(Br)cc2)n[nH]1 | 64 10^-2mm

system: Mus musculus; experiment: Analgesic activity against p-benzoquinone-induced abdominal constriction in Swiss albino mouse assessed as number of writhings at 100 mg/kg, po; assay type: functional, Abdomen; conditions: not given
Outline: (§4)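 Test samples given orally in 0.5% CMC; vehicle to controls. 60 min later, 2.5% (v/v) p-benzoquinone in distilled water, 0.1 ml/10 g, given i.p. Mice housed singly; writhes counted for 15 min starting 5 min after injection. Activity is % change from vehicle controls. n = 6; mean ± SEM.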

Row | SMILES | Activity
21 | CCS(=O)(=O)c1nc(-c2cccc(Br)c2)n[nH]1 | 45.2
22 | CSc1nc(-c2ccccc2Cl)n[nH]1 | 41.8
23 | CC(=O)Oc1ccccc1C(=O)O [ASPIRIN] | 21.2
24 | CCSc1nc(-c2ccc(Br)cc2)n[nH]1 | 49.2
25 | CSc1nc(-c2cccc(Br)c2)n[nH]1 | 46.8
26 | CS(=O)(=O)c1nc(-c2ccc(Br)cc2)n[nH]1 | 49.4

system: Mus musculus; experiment: Inhibition of carrageenan-induced paw edema in Swiss albino mouse at 100 mg/kg, po after 180 mins relative to control; assay type: functional; conditions: 3 h; outline: as §2

Row | SMILES | inhibition in vivo at 100 mg/kg
27 | CSc1nc(-c2ccccc2Cl)n[nH]1 | 5.2%

system: Mus musculus; experiment: Antiinflammatory activity against carrageenan-induced paw edema in Swiss albino mouse assessed as swelling thickness at 100 mg/kg, po after 180 mins; assay type: functional; conditions: not given; outline: as §2

Row | SMILES | Activity
28 | CCS(=O)(=O)c1nc(-c2cccc(Br)c2)n[nH]1 | 74.9 10^-2mm
29 | CSc1nc(-c2ccccc2Cl)n[nH]1 | 48.8 10^-2mm
30 | CCSc1nc(-c2ccc(Br)cc2)n[nH]1 | 69.2 10^-2mm
31 | CSc1nc(-c2cccc(Br)c2)n[nH]1 | 57.3 10^-2mm
32 | CS(=O)(=O)c1nc(-c2ccc(Br)cc2)n[nH]1 | 55.2 10^-2mm

system: Mus musculus; experiment: Inhibition of p-benzoquinone-induced writhing in Swiss albino mouse at 100 mg/kg, po relative to control; assay type: functional; conditions: not given; outline: as §3

Row | SMILES | inhibition in vivo at 100 mg/kg
33 | CCS(=O)(=O)c1nc(-c2cccc(Br)c2)n[nH]1 | 4.4%
34 | CSc1nc(-c2ccccc2Cl)n[nH]1 | 11.6%
35 | CC(=O)Oc1ccccc1C(=O)O [ASPIRIN] | 55.2%
36 | CSc1nc(-c2cccc(Br)c2)n[nH]1 | 1.1%

system: Mus musculus; experiment: Inhibition of carrageenan-induced paw edema in Swiss albino mouse at 100 mg/kg, po after 90 mins relative to control; assay type: functional; conditions: 1.5 h; outline: as §2

Row | SMILES | inhibition in vivo at 100 mg/kg
37 | CSc1nc(-c2ccccc2Cl)n[nH]1 | 4.7%

system: Mus musculus; experiment: Acute toxicity in Swiss albino mouse assessed as lethal effect at 50 mg/kg/day, po after 72 hrs; assay type: organism-based; set-up: route oral; conditions: in vivo; outline: as §1

Row | SMILES | Activity
38 | CCS(=O)(=O)c1nc(-c2cccc(Br)c2)n[nH]1 | Non-toxic
39 | CSc1nc(-c2ccccc2Cl)n[nH]1 | Non-toxic
40 | CCSc1nc(-c2ccc(Br)cc2)n[nH]1 | Non-toxic
41 | CSc1nc(-c2cccc(Br)c2)n[nH]1 | Non-toxic
42 | CSc1n[nH]c(-c2ccc(Cl)cc2)n1 | Non-toxic
43 | CS(=O)(=O)c1nc(-c2ccc(Br)cc2)n[nH]1 | Non-toxic

system: Mus musculus; experiment: Acute toxicity in Swiss albino mouse assessed as lethal effect at 100 mg/kg/day, po after 72 hrs; assay type: organism-based; set-up: route oral; conditions: in vivo; outline: as §1

Row | SMILES | Activity
44 | CCS(=O)(=O)c1nc(-c2cccc(Br)c2)n[nH]1 | Non-toxic
45 | CSc1nc(-c2ccccc2Cl)n[nH]1 | Non-toxic
46 | CCSc1nc(-c2ccc(Br)cc2)n[nH]1 | Non-toxic
47 | CSc1nc(-c2cccc(Br)c2)n[nH]1 | Non-toxic
48 | CSc1n[nH]c(-c2ccc(Cl)cc2)n1 | Non-toxic
49 | CS(=O)(=O)c1nc(-c2ccc(Br)cc2)n[nH]1 | Non-toxic

system: Mus musculus; experiment: Antiinflammatory activity against carrageenan-induced paw edema in Swiss albino mouse assessed as swelling thickness at 100 mg/kg, po after 270 mins; assay type: functional; conditions: not given; outline: as §2

Row | SMILES | Activity
50 | CCS(=O)(=O)c1nc(-c2cccc(Br)c2)n[nH]1 | 85.6 10^-2mm
51 | CSc1nc(-c2ccccc2Cl)n[nH]1 | 52.8 10^-2mm
52 | CCSc1nc(-c2ccc(Br)cc2)n[nH]1 | 78.2 10^-2mm
53 | CSc1nc(-c2cccc(Br)c2)n[nH]1 | 67.7 10^-2mm
54 | CS(=O)(=O)c1nc(-c2ccc(Br)cc2)n[nH]1 | 59.5 10^-2mm

system: Mus musculus; experiment: Acute toxicity in Swiss albino mouse assessed as lethal effect at 200 mg/kg/day, po after 72 hrs; assay type: organism-based; set-up: route oral; conditions: in vivo; outline: as §1

Row | SMILES | Activity
55 | CCS(=O)(=O)c1nc(-c2cccc(Br)c2)n[nH]1 | Non-toxic
56 | CSc1nc(-c2ccccc2Cl)n[nH]1 | Non-toxic
57 | CCSc1nc(-c2ccc(Br)cc2)n[nH]1 | Non-toxic
58 | CSc1nc(-c2cccc(Br)c2)n[nH]1 | Non-toxic
59 | CSc1n[nH]c(-c2ccc(Cl)cc2)n1 | Non-toxic
60 | CS(=O)(=O)c1nc(-c2ccc(Br)cc2)n[nH]1 | Non-toxic

system: Mus musculus; experiment: Inhibition of carrageenan-induced paw edema in Swiss albino mouse at 100 mg/kg, po after 270 mins relative to control; assay type: functional; conditions: 4.5 h; outline: as §2

Row | SMILES | inhibition in vivo at 100 mg/kg
61 | CSc1nc(-c2ccccc2Cl)n[nH]1 | 10.2%

system: Mus musculus; experiment: Analgesic activity against p-benzoquinone-induced abdominal constriction in Swiss albino mouse assessed as number of writhings at 200 mg/kg, po; assay type: functional, Abdomen; conditions: not given; outline: as §4

Row | SMILES | Activity
62 | CC(=O)Oc1ccccc1C(=O)O [ASPIRIN] | 23.8
